Test results from paper PMC10466730 (Cancer cell, 2023).
Read-outs that look alike come from different tables or passages of the source.

Experiments:
[1] = tested on: MOLM-13 cells; assay: Viability assay in MOLM-13 cells; assay type: cell-based, human; settings: MOLM-13, 72 h; for IC50: Homo sapiens
Method in brief: (§1)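 Human AML cell lines were plated at 10,000 cells per well with increasing test compound up to 100 μM for 72 h at 37 °C, 5% CO₂. CellTiter-Glo was added 1:1 for 15 min at room temperature and luminescence was read; MTT was used as an alternative read-out. Percent viability was fitted by non-linear regression to give IC50. Three independent experiments, triplicates.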

[2] = tested on: panel of AML cell lines; assay: Viability assay in a panel of AML cell lines; assay type: cell-based, human; settings: AML cell lines with various oncogenic mutations, 72 h
Method in brief: as §1

[3] = tested on: MLL-AF9 leukemic bone marrow Crbn^I391V cells; assay: Viability assay in MLL-AF9 leukemic bone marrow Crbn^I391V cells; assay type: cell-based; settings: Mus musculus, MLL-AF9, 72 h, read-out: IC50 (proliferation)
[4] = tested on: normal bone marrow Crbn^I391V cells; assay: Viability assay in normal bone marrow Crbn^I391V cells; assay type: cell-based; settings: Mus musculus, 72 h, read-out: IC50 (proliferation)
[5] = tested on: AML PDX cells; assay: Viability assay in AML PDX cells; assay type: cell-based, human; settings: read-out: IC50 (viability); two AML PDX samples, 2 days, Figure 5D
Method in brief: (§2)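 AML PDX cells or normal human bone marrow cells were plated at 10,000 cells per well with increasing test compound concentrations and cultured for 2 days at 37 °C, 5% CO₂. Viability was read by CellTiter-Glo luminescence or MTT absorbance, normalized to percent viability, and fitted by non-linear regression.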

[6] = tested on: healthy bone marrow cells; assay: Viability assay in healthy bone marrow cells; assay type: cell-based; settings: Homo sapiens, Bone marrow cell, 48 h, read-out: IC50 (viability)
Method in brief: as §2

[7] = biological target: CK1α-GFP fusion protein (Homo sapiens, UniProt P48729+Q96SW2); assay: Flow cytometry degradation assay, HEK293T CK1α-GFP; assay type: cell-based; settings: 5 h
[8] = biological target: IKZF2(zinc finger 2)-GFP fusion protein (Homo sapiens, UniProt Q96SW2+Q9UKS7); assay: Flow cytometry degradation assay, HEK293T IKZF2; assay type: cell-based; settings: HEK293T IKZF2(zinc finger 2)-GFP, 24 h
[9] = biological target: IKZF1(zinc finger 2)-GFP (Homo sapiens, UniProt Q13422); assay: Flow cytometry degradation assay, HEK293T IKZF1; assay type: cell-based; settings: HEK293T IKZF1(zinc finger 2)-GFP
[10] = biological target: GSPT1-GFP (Homo sapiens, UniProt P15170+Q96SW2); assay: Flow cytometry degradation assay, HEK293T GSPT1-GFP; assay type: cell-based
[11] = biological target: CRBN (Homo sapiens, UniProt Q96SW2); assay: HTR-FRET Cereblon binding assay
Chain of CRBN (Q96SW2 whole entry): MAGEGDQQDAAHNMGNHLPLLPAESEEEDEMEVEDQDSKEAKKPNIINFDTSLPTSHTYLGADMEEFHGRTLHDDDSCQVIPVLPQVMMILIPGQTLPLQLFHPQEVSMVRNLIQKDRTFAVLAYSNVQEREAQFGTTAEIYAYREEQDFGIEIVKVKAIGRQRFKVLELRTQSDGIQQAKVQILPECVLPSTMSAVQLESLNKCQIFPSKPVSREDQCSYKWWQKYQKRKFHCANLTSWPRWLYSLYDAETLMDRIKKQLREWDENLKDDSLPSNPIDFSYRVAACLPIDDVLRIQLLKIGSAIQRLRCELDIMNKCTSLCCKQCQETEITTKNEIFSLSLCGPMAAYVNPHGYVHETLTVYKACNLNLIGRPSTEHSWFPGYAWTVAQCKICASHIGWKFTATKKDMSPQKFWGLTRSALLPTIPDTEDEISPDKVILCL

[12] = biological target: His-CULT and streptactin-CK1α (Homo sapiens, UniProt P48729+Q96SW2); assay: AlphaScreen ternary complex between CRBN and CK1α; assay type: binding; settings: compared with lenalidomide
Chain of His-CULT and streptactin-CK1α (Q96SW2 318-426 limits assumed): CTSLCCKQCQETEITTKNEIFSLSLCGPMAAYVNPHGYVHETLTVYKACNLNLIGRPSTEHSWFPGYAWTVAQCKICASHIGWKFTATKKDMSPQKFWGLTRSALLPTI
Chain of His-CULT and streptactin-CK1α (P48729 whole entry): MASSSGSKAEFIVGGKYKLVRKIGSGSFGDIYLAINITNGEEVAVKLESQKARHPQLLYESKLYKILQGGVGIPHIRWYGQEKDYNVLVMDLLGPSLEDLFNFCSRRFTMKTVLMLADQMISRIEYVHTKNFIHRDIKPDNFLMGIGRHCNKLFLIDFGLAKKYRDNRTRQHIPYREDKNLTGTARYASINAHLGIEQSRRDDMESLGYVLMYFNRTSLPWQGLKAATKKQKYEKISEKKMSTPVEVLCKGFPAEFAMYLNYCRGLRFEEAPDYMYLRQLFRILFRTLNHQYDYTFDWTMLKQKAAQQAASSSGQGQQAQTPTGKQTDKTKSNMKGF
Method in brief: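 CK1α–CRBN ternary complex by AlphaScreen in 1× AlphaScreen buffer (3× stock: 150 mM HEPES pH 7.4, 450 mM NaCl, 0.3% BSA, 0.03% Tween 20). Streptactin-CK1α (600 nM solution) and CULT (500 nM solution) were mixed with a 2-fold serial dilution of test compound in 3% DMSO/buffer, in triplicate, for 1 h at 25 °C. Streptactin acceptor and nickel chelate donor beads were then added for 1 h at 25 °C in the dark before reading.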

[13] = biological target: IKZF2 (Homo sapiens, UniProt Q96SW2+Q9UKS7); assay: Western blot of IKZF2 in MOLM-13 cells; assay type: cell-based; settings: MOLM-13, 24 h
Chain of IKZF2 (Q9UKS7 whole entry): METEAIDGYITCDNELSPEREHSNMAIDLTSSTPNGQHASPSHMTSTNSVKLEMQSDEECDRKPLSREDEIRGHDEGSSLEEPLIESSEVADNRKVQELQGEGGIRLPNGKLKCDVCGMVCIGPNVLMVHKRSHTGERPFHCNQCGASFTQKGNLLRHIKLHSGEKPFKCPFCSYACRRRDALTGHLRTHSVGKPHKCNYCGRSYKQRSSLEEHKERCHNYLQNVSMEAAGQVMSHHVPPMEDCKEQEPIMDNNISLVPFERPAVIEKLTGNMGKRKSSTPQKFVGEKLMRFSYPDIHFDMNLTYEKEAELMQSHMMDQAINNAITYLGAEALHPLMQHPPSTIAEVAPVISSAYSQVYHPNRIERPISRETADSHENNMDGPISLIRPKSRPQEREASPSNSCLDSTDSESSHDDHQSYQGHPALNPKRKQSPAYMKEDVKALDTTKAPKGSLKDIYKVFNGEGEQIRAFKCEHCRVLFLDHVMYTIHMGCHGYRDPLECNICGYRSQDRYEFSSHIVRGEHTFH
Chain of IKZF2 (Q96SW2 whole entry): as the sequence (Q96SW2 whole entry) above
Chain of IKZF2 (Q16531 whole entry partner): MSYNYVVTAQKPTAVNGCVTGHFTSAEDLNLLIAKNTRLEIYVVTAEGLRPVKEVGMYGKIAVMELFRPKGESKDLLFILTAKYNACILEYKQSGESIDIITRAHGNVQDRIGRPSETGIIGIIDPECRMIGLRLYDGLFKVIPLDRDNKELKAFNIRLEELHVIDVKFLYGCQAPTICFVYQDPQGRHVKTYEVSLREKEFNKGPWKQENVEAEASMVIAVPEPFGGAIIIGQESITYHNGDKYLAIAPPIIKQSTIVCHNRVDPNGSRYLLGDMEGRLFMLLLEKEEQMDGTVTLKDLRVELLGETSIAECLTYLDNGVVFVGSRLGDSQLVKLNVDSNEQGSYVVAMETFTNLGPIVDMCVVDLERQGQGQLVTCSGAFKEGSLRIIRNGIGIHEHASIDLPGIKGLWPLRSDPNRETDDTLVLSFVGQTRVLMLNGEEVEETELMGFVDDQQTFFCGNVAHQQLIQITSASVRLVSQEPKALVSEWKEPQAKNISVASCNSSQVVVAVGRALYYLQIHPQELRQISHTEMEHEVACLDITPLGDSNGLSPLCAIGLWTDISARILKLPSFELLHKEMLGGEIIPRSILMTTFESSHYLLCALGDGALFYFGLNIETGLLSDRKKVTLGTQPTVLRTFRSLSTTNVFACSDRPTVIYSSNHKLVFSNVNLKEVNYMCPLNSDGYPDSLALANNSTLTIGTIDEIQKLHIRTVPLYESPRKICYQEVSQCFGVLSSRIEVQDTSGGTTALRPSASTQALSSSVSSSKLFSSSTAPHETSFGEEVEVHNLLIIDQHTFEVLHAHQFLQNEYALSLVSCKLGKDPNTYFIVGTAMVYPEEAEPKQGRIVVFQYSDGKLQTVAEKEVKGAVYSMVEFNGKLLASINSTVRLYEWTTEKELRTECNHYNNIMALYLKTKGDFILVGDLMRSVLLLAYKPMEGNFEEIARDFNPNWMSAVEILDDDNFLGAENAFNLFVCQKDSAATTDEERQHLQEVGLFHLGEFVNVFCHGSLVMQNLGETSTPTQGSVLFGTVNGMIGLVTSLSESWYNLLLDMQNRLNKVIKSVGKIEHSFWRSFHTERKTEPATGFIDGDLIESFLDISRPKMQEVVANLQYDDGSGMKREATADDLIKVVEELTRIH
Method in brief: (§3)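 MOLM-13 cells (1 × 10⁶) were treated 24 h with test compound diluted from DMSO stocks. Cells were pelleted, washed with PBS, lysed in Laemmli buffer by vortexing for 10 min, and boiled at 95 °C for 5 min. Lysates were resolved on 4–15% gradient SDS-PAGE, transferred to PVDF and immunoblotted with target-specific antibodies.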

[14] = biological target: CK1α (Homo sapiens, UniProt P48729+Q96SW2); assay: Western blot of CK1α in MOLM-13 cells; assay type: cell-based; settings: for CK1α degradation (Western blot): MOLM-13
Chain of CK1α (P48729 whole entry): as the sequence (P48729 whole entry) above
Chain of CK1α (Q96SW2 whole entry): as the sequence (Q96SW2 whole entry) above
Chain of CK1α (Q16531 whole entry partner): as the sequence (Q16531 whole entry partner) above
Method in brief: as §3

[15] = biological target: IKZF1 (Homo sapiens, UniProt Q13422); assay: Western blot of IKZF1 in MOLM-13 cells; assay type: cell-based; settings: MOLM-13, 24 h
Method in brief: as §3

[16] = biological target: IKZF3 (Homo sapiens, UniProt Q9UKT9); assay: Western blot of IKZF3 in MOLM-13 cells; assay type: cell-based; settings: MOLM-13, 24 h
Method in brief: as §3

[17] = biological target: IKZF4 (Homo sapiens, UniProt Q9H2S9); assay: Western blot of IKZF4 in MOLM-13 cells; assay type: cell-based; settings: MOLM-13, 24 h
Method in brief: as §3

[18] = biological target: GSPT1 (Homo sapiens, UniProt P15170+Q96SW2); assay: Western blot of endogenous GSPT1; assay type: cell-based; settings: degradation at micromolar concentrations, Figure S2D
[19] = tested on: MOLM-13 cells; assay: Quantitative global proteomics in MOLM-13 cells; assay type: cell-based, human; settings: 50 nM, 2 h
[20] = tested on: MOLM-13 cells; assay: Flow cytometry for apoptosis and differentiation in MOLM-13 cells; assay type: cell-based, human; settings: MOLM-13, 10 nM and 100 nM, 2 days
Method in brief: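 MOLM-13 cells were treated 48 h. For differentiation, cells were stained 20 min in the dark in 2% FBS RPMI for CD13-FITC/CD33-APC or CD14-FITC/CD11b-APC. Mean ± SEM of three experiments; Student's t test.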

[21] = tested on: MLL-AF9 Crbn^I391V cells; assay: Flow cytometry for apoptosis and differentiation in MLL-AF9 Crbn^I391V cells; assay type: cell-based, mouse; settings: 10 nM, 24 h post treatment, dependent on humanized CRBN
[22] = tested on: MLL-AF9 Crbn^I391V leukemic cells; assay: Colony assay of MLL-AF9 Crbn^I391V leukemic cells; assay type: cell-based, mouse; settings: 10 nM, M3434 methylcellulose
Method in brief: (§4)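 Murine cells were plated on MethoCult M3434 methylcellulose with test compound: 500 sorted LSK cells from Crbn^I391V mice, or 1000 bone marrow cells from MLL-AF9 Crbn^I391V leukemic mice. Colonies were counted after 5 days and normalized. Cells came from n=3 mice. Mean ± SEM of biological replicates from two experiments.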

[23] = tested on: LSK cells from Crbn^I391V mice; assay: Colony assay of Crbn^I391V LSK cells; assay type: cell-based, mouse; settings: 10 nM, M3434 methylcellulose
Method in brief: as §4

[24] = tested on: primary AML patient samples; assay: Colony assay of primary AML patient samples; assay type: cell-based, human; settings: 10 nM, n = 8, compared to healthy adult bone marrow or cord blood cells
Method in brief: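 Primary AML patient cells, normal bone marrow or cord blood CD34+ HSPCs were plated at 5000 cells on methylcellulose with test compound. Colonies were counted after 7 days and normalized to control. Mean ± SEM of samples from more than three experiments.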

[25] = tested on: MOLM-13 and MOLM-14 cells; assay: Combination viability assay with other AML drugs; assay type: cell-based, human; settings: 72 h
Method in brief: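 MOLM-13 cells were co-treated with test compound plus midostaurin or cytarabine for 72 h. Viability was read by CellTiter-Glo luminescence. A representative of three independent experiments is shown, mean ± SEM of triplicates.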

[26] = Pharmacokinetics in mice; assay type: in vivo, mouse; settings: plasma, ip
Method in brief: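 Single intraperitoneal doses in DMSO: one test compound at 5 or 50 mg/kg in male CD1 mice, another at 223 mg/kg in female Crbn^I391V mice. Plasma was collected at set times and compound levels were measured by HPLC.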

[27] = tested on: MLL-AF9 Crbn^I391V cells; assay: Pharmacodynamics in BL6 mice transplanted with MLL-AF9 Crbn^I391V cells; assay type: in vivo, mouse
[28] = tested on: MLL-AF9 Crbn^I391V cells; assay: Efficacy in BL6 mice transplanted with MLL-AF9 Crbn^I391V cells; assay type: in vivo
[29] = tested on: MOLM-13 cells; assay: Efficacy in NSG mice transplanted with MOLM-13 cells; assay type: in vivo; settings: for survival: vs DMSO
[30] = tested on: AML PDX#2; assay: Efficacy in NSG mice transplanted with AML PDX; assay type: in vivo, mouse
[31] = Solubility in DMSO; assay type: physicochemical
[32] = Toxicity in the hematopoietic system of Crbn^I391V mice; assay type: in vivo, mouse; settings: four rounds of 223 mg/kg, weekly
Method in brief: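 Female Crbn^I391V mice aged 8–12 weeks received DMSO or 223 mg/kg test compound once weekly for four rounds. They were sacrificed 4 weeks later. Blood was analysed on a hematology analyser, and stem/progenitor compartments were assessed by flow cytometry.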

[33] = tested on: MLL-AF9 Crbn^I391V cells; assay: Efficacy in Crbn^I391V mice transplanted with MLL-AF9 Crbn^I391V cells; assay type: in vivo, mouse; settings: 223 mg/kg weekly, non-irradiated Crbn^I391V mice
[34] = read-out: IC50 (cell viability)

## COc1ccc2cc(C(=O)Nc3ccc4c(c3)CN(C3CCC(=O)NC3=O)C4=O)ccc2c1 (centres unmarked) [DEG-35, N-(2-(2,6-dioxopiperidin-3-yl)-1-oxoisoindolin-5-yl)-6-methoxy-2-naphthamide]
[1]; [34]
  IC50: 5 nM
[1]; read-out: IC50 (viability)
  IC50: 5.7 nM
[1]; unlike lenalidomide, Figure 1E
  cellular growth inhibition: inhibited cellular growth
[2]
  IC50 values (growth): single digit nM to low μM
[3]
  IC50: 9.2 nM
[4]
  IC50: 100 nM
[5]
  IC50: 5.2 nM
[6]
  IC50: 15.7 nM
[7]
  DCmax CK1α: 84%
[8]
  DCmax IKZF2: 92%
[9]
  DCmax IKZF1-GFP: 12%
[10]
  DCmax GSPT1-GFP: 24%
[11]
  Kd: 473 nM
[12]
  ternary complex between CRBN and CK1α: significantly stronger ternary complex
[13]
  IKZF2 degradation (Western blot): efficiently degraded IKZF2
[14]
  CK1α degradation (Western blot): efficiently degraded CK1α
[14]; MOLM-13, 24 h, Western blot
  concentrations depleting CK1α (as low as): 1 to 10 nM
[15]
  activity against IKZF1 (Western blot): limited activity
[16]
  activity against IKZF3 (Western blot): limited activity
[17]
  activity against IKZF4 (Western blot): limited activity
[18]
  endogenous GSPT1 degradation (Western blot): limited degradation at nanomolar concentrations
[19]
  CK1α rank in global proteomics: most significantly downregulated protein
[20]
  apoptosis induction and myeloid differentiation: significant dose-dependent apoptosis induction and myeloid differentiation
[21]
  apoptosis and myeloid differentiation: resulted in apoptosis and myeloid differentiation at nanomolar concentrations
[22]
  reduction of colonies: half
[23]
  LSK derived colonies: not affected
[24]
  colony formation: reduced colony formation
[25]
  sensitivity to DEG-35 on co-treatment with cytarabine: more sensitive
  sensitivity to DEG-35 on co-treatment with midostaurin: more sensitive
[26]; male, CD1, mouse
  half-life: 2.5 h
[27]; single dose 50 mg/kg, 24 h and 72 h
  degradation of CK1α and IKZF2 in leukemic cells from bone marrow and spleen: efficient degradation of CK1α and IKZF2
[28]; 50 mg/kg
  body weight: without overt weight loss
[28]; 50 mg/kg, vs DMSO
  leukemia progression: delayed leukemia progression
[29]; 50 mg/kg
  body weight: without overt weight loss
  disease burden (spleen and liver weights): decreased spleen and liver weights
  survival: significantly prolonged survival
[30]; AML PDX#2, DEG-35 vs DMSO
  survival: significant prolonged survival

## COc1cccc2c1OCC(C(=O)Nc1ccc3c(c1)CN(C1CCC(=O)NC1=O)C3=O)=C2 (centres unmarked) [DEG-77, N-(2-(2,6-dioxopiperidin-3-yl)-1-oxoisoindolin-5-yl)-8-methoxy-2H-chromene-3-carboxamide]
[1]; [34]
  IC50: 4 nM
[13]
  IKZF2 degradation (Western blot): maintained comparable activity
[14]
  CK1α degradation (Western blot): maintained comparable activity
[26]; female, Crbn^I391V, mouse, 223 mg/kg
  half-life: 16.9 h
[31]
  increase in solubility in DMSO compared to DEG-35: 10 fold
[27]; one injection 223 mg/kg, 24, 48 and 72 h
  degradation of IKZF2, CK1α, GSPT1 in bone marrow and splenic leukemic cells: degradation of IKZF2 and CK1α but not GSPT1
[28]; 223 mg/kg weekly
  body weight: without loss of total body weight
[28]; 223 mg/kg weekly, vehicle 35 days
  survival: 66 days
[28]; cells from mice treated in the primary transplant
  leukemia progression in secondary transplant: pronounced delay in leukemia progression
[29]; 223 mg/kg weekly
  survival: increased survival
[30]; 223 mg/kg weekly from 4 weeks post-transplant
  survival: significant extension of survival
[30]; after a single injection, >85% prior to treatment
  engraftment of PDX cells in the bone marrow: around 40%
[32]
  WBC counts: modest reduction of WBC counts
  platelets and RBC counts: remained unchanged
  stem cell compartment frequency: reduced HSC and MPP1 frequency
[33]
  survival: significant increase in survival
